“Also recorded” adds a separate entry of the source.
What was measured:
[1] = system: Chinese hamster ovary cells (CHO-WBL); assay: In vitro chromosome aberration test, CHO-WBL cells; assay type: cell-based
[2] = system: Male Swiss albino (CD-1) mice, bone marrow PCEs; assay: In vivo micronucleus assay in mice, S807
In short: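 Swiss Albino (CD-1) mice received a single intraperitoneal injection of the test compound as a DMSO solution (132 mg/mL). Range finding used 3/sex/group at 500, 1000 or 2000 mg/kg bw, then added groups at 800 (3/sex) and 700 (3 males). The definitive phase used 175, 350 and 700 mg/kg bw, 21 animals/group. Readouts were bone-marrow mnPCE incidence and PCE/total erythrocyte ratio versus vehicle. Cyclophosphamide was the positive control.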

Sprague-Dawley Rats [3] = assay: 13-week subchronic toxicity study on S807; assay type: in vivo, Crl:CD(SD)IGS BR rats; settings: 2, 10, 20 mg/kg bw/day food ad-mix, 13 weeks
In short: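 Crl:CD(SD)IGS BR rats, 20/sex/group, were given the test compound in the diet at 0 (control), 2, 10 or 20 mg/kg bw/day for 93 consecutive days.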

[4] = Dietary exposure estimates; parameters: species or system human
[5] = Pharmacokinetics of S807 in rats, single iv or oral dose; assay type: in vivo, Sprague-Dawley rats; settings: for AUC(0-t) / Cmax / Tmax / Vd / half-life / clearance / bioavailability: Sprague-Dawley, rat, plasma; for clearance: CL (clearance), iv 1 mg/kg bw; for AUClast Ratio / Cmax Ratio: vs 20 mg/kg bw dose
In short: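 Sprague-Dawley rats, 4/sex, received a 1 mg/kg bw IV bolus in 20% PEG400/10% ethanol/2% DMSO/68% saline. Sampling was via jugular cannula at pre-dose and 2 min to 8 h. Oral groups (4/sex/group) were gavaged once with 20, 50 or 200 mg/kg bw in 1% methylcellulose and sampled from 15 min to 24 h. Plasma was assayed for parent and metabolites.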

[6] = In vivo metabolism of S807 in rats; parameters: species or system Sprague-Dawley rats; settings: male and female pooled rat plasma, 1 h post dose, 200 mg/kg bw oral
[7] = system: S. typhimurium strains TA98, TA100, TA1535, TA1537 and E. coli strain WP2 uvrA; assay: Bacterial reverse mutation test; assay type: cell-based; settings: 21–5000 μg/plate, plate incorporation and pre-incubation, ±S9
In short: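 The assay followed OECD Guideline 471 and used S. typhimurium TA98, TA100, TA1535 and TA1537 and E. coli WP2 uvrA. It was run with and without S9 from livers of Aroclor 1254-treated Sprague-Dawley rats. One compound was tested at 21–5000 μg/plate by plate incorporation and pre-incubation. The other was tested at 50–5000 μg/plate in an initial toxicity-mutation test and a confirmatory mutation test.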

[8] = In vitro metabolism by human liver microsomes; assay type: in vitro ADME; settings: S807 incubation, relative to S807 at time = 0
[9] = In vitro metabolism by rat liver microsomes; assay type: in vitro ADME, Sprague-Dawley rat; settings: S807 incubation, relative to S807 at time = 0
Sprague-Dawley Rats [10] = assay: 21-day dose-range finding toxicity study on S807; assay type: in vivo, Crl:CD(SD)IGS BR rats; settings: 50, 100, 200 mg/kg bw/day food ad-mix, 21 days
In short: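 Dose-range finder for the 90-day study. Crl:CD(SD)IGS BR rats, 5/sex/group, received the test compound continuously in the diet at 50, 100 or 200 mg/kg bw/day for 21 days. One group of 5/sex served as control and received the vehicle diet.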

[11] = oral gavage 20 mg/kg bw, female
[12] = oral gavage 50 mg/kg bw, female
[13] = oral gavage 200 mg/kg bw, female

**Q.** For `CCCC(CCC)NC(=O)c1ccc2c(c1)OCO2` [S807, N-(heptan-4-yl)benzo[d][1,3]dioxole-5-carboxamide], which “Chromosome aberration (in vitro), Result” value ([1]; 21–5000 μg/mL, 3 h −S9, 3 h +S9, 18 h −S9) is on record?
**A.** The value was “did not induce chromosomal aberrations; also recorded: Negative”.

**Q.** And the “test article concentration with precipitate in the cell cultures” value ([1]; all conditions)?
**A.** Its value is no less than 62 µg/mL.

**Q.** And the “Micronucleus formation (in vivo), Result” value ([2]; 175, 350, 700 mg/kg bw (ip))?
**A.** The value was “neither clastogenic nor aneugenic; also recorded: Negative”.

**Q.** And the “dose groups with deaths within 48 h of treatment” value ([2]; range finding, ip)?
**A.** The value was no less than 800 mg/kg bw.

**Q.** What about the Findings (Sprague-Dawley Rats [3]) of the same molecule?
**A.** The Findings was “No test-article related findings”.

**Q.** What about the NOEL (Sprague-Dawley Rats [3]) of the same molecule?
**A.** Its NOEL is 20 mg/kg bw/day.

**Q.** And the “NOEL as times the estimated dietary exposure (mTAMDI)” value ([4]; NOEL 20 mg/kg bw/day)?
**A.** The value was 2560 times.

**Q.** And the “margin of safety, NOEL vs estimated use” value ([4]; NOEL 20 mg/kg bw/day vs 4.9 μg/kg bw/day)?
**A.** Its value is greater than 4000 fold.

**Q.** And the AUC(0-t) ([5]; female, iv, 1 mg/kg)?
**A.** The AUC(0-t) was 342 ± 81.4 ng·h/mL.

**Q.** What about the Cmax ([5]; female, iv, 1 mg/kg) of the same molecule?
**A.** Its Cmax is 949 ± 222 ng/mL.

**Q.** And the Tmax ([5]; female, iv, 1 mg/kg)?
**A.** Its Tmax is 0.033 h.

**Q.** And the Vd ([5]; female, iv, 1 mg/kg)?
**A.** The Vd was 5.61 L/kg.

**Q.** What about the half-life ([5]; female, iv, 1 mg/kg) of the same molecule?
**A.** Its half-life is 3.02 ± 0.92 h.

**Q.** And the clearance ([5]; female, iv, 1 mg/kg, female rat)?
**A.** The clearance was 47.2 mL/min/kg.

**Q.** What about the AUC(0-t) ([5]; female, po, 20 mg/kg) of the same molecule?
**A.** Its AUC(0-t) is 166 ± 72.2 ng·h/mL.

**Q.** What about the Cmax ([5]; female, po, 20 mg/kg) of the same molecule?
**A.** Its Cmax is 187 ± 87.6 ng/mL.

**Q.** And the Tmax ([5]; female, po, 20 mg/kg)?
**A.** The Tmax was 0.25 h.

**Q.** What about the bioavailability ([5]; female, po, 20 mg/kg) of the same molecule?
**A.** The bioavailability was 2.43%.

**Q.** What about the half-life ([5]; female, po, 20 mg/kg) of the same molecule?
**A.** Its half-life is 1.07 ± 0.67 h.

**Q.** What about the AUC(0-t) ([5]; female, po, 50 mg/kg) of the same molecule?
**A.** Its AUC(0-t) is 1410 ± 1020 ng·h/mL.

**Q.** And the Cmax ([5]; female, po, 50 mg/kg)?
**A.** The Cmax was 529 ± 379 ng/mL.

**Q.** What about the Tmax ([5]; female, po, 50 mg/kg) of the same molecule?
**A.** Its Tmax is 1 h.

**Q.** And the bioavailability ([5]; female, po, 50 mg/kg)?
**A.** Its bioavailability is 8.25%.

**Q.** And the half-life ([5]; female, po, 50 mg/kg)?
**A.** Its half-life is 1.17 ± 0.16 h.

**Q.** And the AUC(0-t) ([5]; female, po, 200 mg/kg)?
**A.** Its AUC(0-t) is 108000 ± 27900 ng·h/mL.

**Q.** What about the Cmax ([5]; female, po, 200 mg/kg) of the same molecule?
**A.** The Cmax was 9150 ± 2410 ng/mL.

**Q.** And the Tmax ([5]; female, po, 200 mg/kg)?
**A.** Its Tmax is 3 h.

**Q.** What about the bioavailability ([5]; female, po, 200 mg/kg) of the same molecule?
**A.** Its bioavailability is 158%.

**Q.** And the half-life ([5]; female, po, 200 mg/kg)?
**A.** The half-life was 2.62 ± 0.2 h.

**Q.** And the “CL as % of hepatic blood flow” value ([5]; iv, females)?
**A.** The value was 85.5%.

**Q.** And the “CL as % of hepatic blood flow” value ([5]; iv, males)?
**A.** Its value is 55.6%.

**Q.** And the AUC(0-t) ([5]; male, iv, 1 mg/kg)?
**A.** Its AUC(0-t) is 491 ± 33.3 ng·h/mL.

**Q.** And the Cmax ([5]; male, iv, 1 mg/kg)?
**A.** Its Cmax is 1110 ± 237 ng/mL.

**Q.** What about the Tmax ([5]; male, iv, 1 mg/kg) of the same molecule?
**A.** Its Tmax is 0.033 h.

**Q.** And the Vd ([5]; male, iv, 1 mg/kg)?
**A.** Its Vd is 4.63 L/kg.

**Q.** What about the half-life ([5]; male, iv, 1 mg/kg) of the same molecule?
**A.** Its half-life is 3.02 ± 0.24 h.

**Q.** And the clearance ([5]; male, iv, 1 mg/kg, male rat)?
**A.** The clearance was 30.7 mL/min/kg.

**Q.** And the AUC(0-t) ([5]; male, po, 20 mg/kg)?
**A.** The AUC(0-t) was 182 ± 70.5 ng·h/mL.

**Q.** And the Cmax ([5]; male, po, 20 mg/kg)?
**A.** The Cmax was 174 ± 95.1 ng/mL.

**Q.** What about the Tmax ([5]; male, po, 20 mg/kg) of the same molecule?
**A.** The Tmax was 0.313 h.

**Q.** What about the bioavailability ([5]; male, po, 20 mg/kg) of the same molecule?
**A.** The bioavailability was 1.85%.

**Q.** What about the half-life ([5]; male, po, 20 mg/kg) of the same molecule?
**A.** Its half-life is 1.14 ± 0.35 h.

**Q.** And the AUC(0-t) ([5]; male, po, 50 mg/kg)?
**A.** Its AUC(0-t) is 4890 ± 4960 ng·h/mL.

**Q.** What about the Cmax ([5]; male, po, 50 mg/kg) of the same molecule?
**A.** The Cmax was 1270 ± 1170 ng/mL.

**Q.** And the Tmax ([5]; male, po, 50 mg/kg)?
**A.** The Tmax was 1.5 h.

**Q.** What about the bioavailability ([5]; male, po, 50 mg/kg) of the same molecule?
**A.** The bioavailability was 19.9%.

**Q.** What about the half-life ([5]; male, po, 50 mg/kg) of the same molecule?
**A.** The half-life was 1.83 ± 0.61 h.

**Q.** And the AUC(0-t) ([5]; male, po, 200 mg/kg)?
**A.** Its AUC(0-t) is 101000 ± 19500 ng·h/mL.

**Q.** And the Cmax ([5]; male, po, 200 mg/kg)?
**A.** The Cmax was 10500 ± 937 ng/mL.

**Q.** What about the Tmax ([5]; male, po, 200 mg/kg) of the same molecule?
**A.** The Tmax was 4 h.

**Q.** What about the bioavailability ([5]; male, po, 200 mg/kg) of the same molecule?
**A.** Its bioavailability is 103%.

**Q.** And the half-life ([5]; male, po, 200 mg/kg)?
**A.** Its half-life is 2.49 ± 0.07 h.

**Q.** And the “AUClast Ratio” value [5, 11]?
**A.** Its value is 1.

**Q.** What about the “Cmax Ratio” value [5, 11] of the same molecule?
**A.** Its value is 1.

**Q.** What about the “AUClast Ratio” value ([5]; oral gavage 20 mg/kg bw, male) of the same molecule?
**A.** The value was 1.

**Q.** What about the “Cmax Ratio” value ([5]; oral gavage 20 mg/kg bw, male) of the same molecule?
**A.** The value was 1.

**Q.** And the “AUClast Ratio” value [5, 12]?
**A.** Its value is 8.49.

**Q.** And the “Cmax Ratio” value [5, 12]?
**A.** Its value is 2.83.

**Q.** And the “AUClast Ratio” value ([5]; oral gavage 50 mg/kg bw, male)?
**A.** Its value is 26.9.

**Q.** What about the “Cmax Ratio” value ([5]; oral gavage 50 mg/kg bw, male) of the same molecule?
**A.** The value was 7.30.

**Q.** And the “AUClast Ratio” value [5, 13]?
**A.** Its value is 651.

**Q.** What about the “Cmax Ratio” value [5, 13] of the same molecule?
**A.** Its value is 48.9.

**Q.** What about the “AUClast Ratio” value ([5]; oral gavage 200 mg/kg bw, male) of the same molecule?
**A.** Its value is 555.

**Q.** What about the “Cmax Ratio” value ([5]; oral gavage 200 mg/kg bw, male) of the same molecule?
**A.** The value was 60.3.

**Q.** What about the “MS (EIC) Peak Area” value [6] of the same molecule?
**A.** The value was 29,000,000 cps.

**Q.** What about the “Reverse mutation (in vitro), Result” value [7] of the same molecule?
**A.** The value was “not mutagenic; also recorded: Negative”.

**Q.** What about the “% MS (EIC) Peak Area” value ([8]; 10 min) of the same molecule?
**A.** The value was 89.4%.

**Q.** And the “% MS (EIC) Peak Area” value ([8]; 20 min)?
**A.** The value was 80.8%.

**Q.** What about the “% MS (EIC) Peak Area” value ([8]; 60 min) of the same molecule?
**A.** Its value is 65.0%.

**Q.** And the “% MS (EIC) Peak Area” value ([9]; 10 min)?
**A.** The value was 70.0%.

**Q.** And the “% MS (EIC) Peak Area” value ([9]; 20 min)?
**A.** The value was 34.0%.

**Q.** What about the Findings (Sprague-Dawley Rats [10]) of the same molecule?
**A.** The Findings was “Lower bw gain in females at 200 mg/kg bw/day; increased liver weight in females at 100 and 200 mg/kg bw/day; histomorphological changes in livers of both male and females at all doses”.

**Q.** And the NOEL (Sprague-Dawley Rats [10])?
**A.** The NOEL was less than 50 mg/kg bw/day.
